In series [1] the test system is Rattus norvegicus. In words: Hypolipidemic activity in Wistar rat assessed as reduction in plasma triglyceride level at 462 umol/kg/day administered through diet for 10 days. It counts as functional. The following applies: 240 h.
For series [2], the system named is Rattus norvegicus. The series is described as follows: Hypolipidemic activity in Wistar rat assessed as reduction in plasma cholesterol level at 462 umol/kg/day administered through diet for 10 days. Type of series: functional. The following applies: 240 h. In short, it runs like this:
(§1)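 Young male Wistar rats, 170-190 g initial weight, groups of six, given compound mixed thoroughly into Purina Lab Chow ad libitum for 4 or 10 days as stated. Daily dose calculated from food consumption and body weight. Bled by cardiac puncture at end of treatment; plasma cholesterol measured by automated procedure. Expressed as percent reduction versus simultaneous untreated control group; Student's t test.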

In series [3] the test system is Rattus norvegicus. The series is described as follows: Hypolipidemic activity in Wistar rat assessed as reduction in plasma cholesterol level at 453 umol/kg/day administered through diet for 4 days. Type of series: functional. The following applies: 96 h. In short, it runs like this:
as §1

Series [4] relates to Rattus norvegicus. The series is described as follows: Increase in cholesterol level in Wistar rat liver at 462 umol/kg/day administered through diet for 10 days. It counts as ADME, organism-based. The conditions noted are these: in vivo, po, 240 h.
In series [5] the test system is Rattus norvegicus. In words: Hypolipidemic activity in Wistar rat assessed as reduction in plasma triglyceride level at 453 umol/kg/day administered through diet for 4 days. Type of series: functional. The following applies: 96 h.
Series [6] relates to Rattus norvegicus. In words: Increase in liver weight in Wistar rat at 453 umol/kg/day administered through diet for 4 days. The following applies: in vivo, po, 96 h. Type of series: ADME, organism-based.
Series [7] has as its system Rattus norvegicus. In words: Increase in liver weight in Wistar rat at 462 umol/kg/day administered through diet for 10 days. Type of series: ADME, organism-based. The following applies: in vivo, po, 240 h.
In series [8] the test system is Rattus norvegicus. The series is described as follows: Hypolipidemic activity in Wistar rat assessed as reduction in plasma triglyceride level at 422 umol/kg/day administered through diet for 4 days. The following applies: 96 h. Type of series: functional.
Series [9] concerns Rattus norvegicus. In words: Hypolipidemic activity in Wistar rat assessed as reduction in plasma cholesterol level at 422 umol/kg/day administered through diet for 4 days. It counts as functional. The following applies: 96 h. In short, it runs like this: as §1
Series [10] concerns Rattus norvegicus. The series is described as follows: Increase in cholesterol level in Wistar rat liver at 422 umol/kg/day administered through diet for 4 days. The conditions noted are these: in vivo, po, 96 h. Type of series: ADME, organism-based.
For series [11], the system named is Rattus norvegicus. In words: Increase in liver weight in Wistar rat at 422 umol/kg/day administered through diet for 4 days. The conditions noted are these: in vivo, po, 96 h. Type of series: ADME, organism-based.
For series [12], the system named is Rattus norvegicus. In words: Increase in liver weight in Wistar rat at 385 umol/kg/day administered through diet for 10 days. Type of series: ADME, organism-based. The conditions noted are these: in vivo, po, 240 h.
The test system of series [13] is Rattus norvegicus. The series is described as follows: Hypolipidemic activity in Wistar rat assessed as reduction in plasma triglyceride level at 204 umol/kg/day administered through diet for 10 days. The conditions noted are these: 240 h. Type of series: functional. The procedure, abridged: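 Young male Wistar rats, 170-190 g initial weight, six per group, fed drug mixed thoroughly into Purina Lab Chow ad libitum for the stated days; daily dose calculated from food consumption and body weight. Bled by cardiac puncture at end; plasma cholesterol and triglycerides by automated procedures, expressed as percent reduction versus simultaneous untreated controls; Student's t test.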

Series [14] has as its system Rattus norvegicus. The series is described as follows: Hypolipidemic activity in Wistar rat assessed as reduction in plasma triglyceride level at 398 umol/kg/day administered through diet for 10 days. The following applies: 240 h. It counts as functional. The procedure, abridged: (§2)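 Young male Wistar rats (170-190 g initial weight), groups of six, fed test compound mixed into Purina Lab Chow ad libitum; daily dose calculated from food consumption and body weight. Bled by cardiac puncture at end of treatment; plasma triglycerides measured by automated procedure. Results given as percent reduction versus a simultaneous untreated control group, with significance by Student's t test.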

For series [15], the system named is Rattus norvegicus. In words: Hypolipidemic activity in Wistar rat assessed as reduction in plasma cholesterol level at 385 umol/kg/day administered through diet for 10 days. Type of series: functional. The following applies: 240 h. The procedure, abridged:
(§3)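 Young male Wistar rats, 170-190 g at start, in groups of six, given compound mixed into Purina Lab Chow ad libitum for 4 or 10 days as stated. Daily dose was calculated from food consumption and body weight. Plasma was taken by cardiac puncture at the end and cholesterol measured by automated procedure. Results are % reduction versus a concurrent untreated control group, with Student's t test.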

The subject of series [16] is Rattus norvegicus. In words: Hypolipidemic activity in Wistar rat assessed as reduction in plasma cholesterol level at 204 umol/kg/day administered through diet for 10 days. It counts as functional. The following applies: 240 h. The procedure, abridged: as §3
Series [17] concerns Rattus norvegicus. The series is described as follows: Increase in liver weight in Wistar rat at 204 umol/kg/day administered through diet for 10 days. Type of series: ADME, organism-based. The following applies: in vivo, po, 240 h.
The test system of series [18] is Rattus norvegicus. The series is described as follows: Increase in liver weight in Wistar rat at 398 umol/kg/day administered through diet for 10 days. It counts as ADME, organism-based. The conditions noted are these: in vivo, po, 240 h.
For series [19], the system named is Rattus norvegicus. In words: Hypolipidemic activity in Wistar rat assessed as reduction in plasma cholesterol level at 398 umol/kg/day administered through diet for 10 days. It counts as functional. The conditions noted are these: 240 h. The procedure, abridged: as §3
Series [20] deals with Rattus norvegicus. In words: Increase in cholesterol level in Wistar rat liver at 385 umol/kg/day administered through diet for 10 days. The conditions noted are these: in vivo, po, 240 h. Type of series: ADME, organism-based.
Series [21] relates to Rattus norvegicus. The series is described as follows: Increase in cholesterol level in Wistar rat liver at 398 umol/kg/day administered through diet for 10 days. Type of series: ADME, organism-based. The conditions noted are these: in vivo, po, 240 h.
Series [22] concerns Rattus norvegicus. The series is described as follows: Increase in cholesterol level in Wistar rat liver at 204 umol/kg/day administered through diet for 10 days. Type of series: ADME, organism-based. The conditions noted are these: in vivo, po, 240 h.
Series [23] concerns Rattus norvegicus. In words: Hypolipidemic activity in Wistar rat assessed as reduction in plasma triglyceride level at 385 umol/kg/day administered through diet for 10 days. Type of series: functional. The following applies: 240 h. In short, it runs like this:
as §2

In series [24] the test system is Rattus norvegicus. The series is described as follows: Hypolipidemic activity in Wistar rat assessed as reduction in plasma triglyceride level at 439 umol/kg/day administered through diet for 4 days. It counts as functional. The following applies: 96 h. In short, it runs like this: (§4)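 Young male Wistar rats (initial weight 170-190 g), groups of six, fed compound mixed into Purina Lab Chow ad libitum for 4 or 10 days; daily dose calculated from food consumption and body weight. Bled by cardiac puncture; plasma cholesterol and triglycerides by automated procedures; percent reduction versus simultaneous untreated controls, Student's t test.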

For series [25], the system named is Rattus norvegicus. The series is described as follows: Increase in cholesterol level in Wistar rat liver at 439 umol/kg/day administered through diet for 4 days. It counts as ADME, organism-based. The following applies: in vivo, po, 96 h.
The test system of series [26] is Rattus norvegicus. The series is described as follows: Hypolipidemic activity in Wistar rat assessed as reduction in plasma triglyceride level at 417 umol/kg/day administered through diet for 10 days. Type of series: functional. The following applies: 240 h.
Series [27] concerns Rattus norvegicus. In words: Increase in liver weight in Wistar rat at 417 umol/kg/day administered through diet for 10 days. Type of series: ADME, organism-based. The following applies: in vivo, po, 240 h.
In series [28] the test system is Rattus norvegicus. The series is described as follows: Hypolipidemic activity in Wistar rat assessed as reduction in plasma cholesterol level at 417 umol/kg/day administered through diet for 10 days. Type of series: functional. The following applies: 240 h. In short, it runs like this: as §3
For series [29], the system named is Rattus norvegicus. The series is described as follows: Hypolipidemic activity in Wistar rat assessed as reduction in plasma triglyceride level at 419 umol/kg/day administered through diet for 10 days. It counts as functional. The following applies: 240 h. The procedure, abridged: as §4
Series [30] concerns Rattus norvegicus. The series is described as follows: Increase in cholesterol level in Wistar rat liver at 419 umol/kg/day administered through diet for 10 days. Type of series: ADME, organism-based. The conditions noted are these: in vivo, po, 240 h. In short, it runs like this: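 Male Wistar rats (170-190 g), six per group, given compound by admixture to lab chow ad libitum for 4 or 10 days, dose derived from food intake. Liver cholesterol determined by automated procedure, expressed as mg/g wet tissue, compared with an untreated control group by Student's t test.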

Series [31] concerns Rattus norvegicus. The series is described as follows: Increase in liver weight in Wistar rat at 439 umol/kg/day administered through diet for 4 days. Type of series: ADME, organism-based. The following applies: in vivo, po, 96 h. The procedure, abridged: (§5)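 Male Wistar rats (170-190 g initial), groups of six, dosed via diet ad libitum for 4 or 10 days, daily dose from food consumption. Liver wet weight measured, expressed as g/100 g final body weight, compared with untreated controls run simultaneously.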

Series [32] has as its system Rattus norvegicus. The series is described as follows: Increase in liver weight in Wistar rat at 419 umol/kg/day administered through diet for 10 days. Type of series: ADME, organism-based. The following applies: in vivo, po, 240 h. In short, it runs like this:
as §5

Series [33] has as its system Rattus norvegicus. The series is described as follows: Hypolipidemic activity in Wistar rat assessed as reduction in plasma cholesterol level at 439 umol/kg/day administered through diet for 4 days. Type of series: functional. The conditions noted are these: 96 h. The procedure, abridged: as §1
In series [34] the test system is Rattus norvegicus. The series is described as follows: Increase in cholesterol level in Wistar rat liver at 417 umol/kg/day administered through diet for 10 days. Type of series: ADME, organism-based. The conditions noted are these: in vivo, po, 240 h.
Series [35] concerns Rattus norvegicus. In words: Hypolipidemic activity in Wistar rat assessed as reduction in plasma cholesterol level at 419 umol/kg/day administered through diet for 10 days. The following applies: 240 h. Type of series: functional. The procedure, abridged:
as §1

Structures are written as SMILES.

By inhibition in vivo is commonly meant the relative decrease from the control value, in per cent. Regarding `CCCCCCCCCCCCCCOc1cccc(C(=O)OC)c1`, the values for the inhibition in vivo at 462 µmol/kg in [1] and in series [2] were 59% and 24%, respectively. The figures for the inhibition in vivo at 453 µmol/kg in series [3] and in [5] were 0% and 51%, respectively. For the same compound, the Activity in series [4] is listed as 12%; in [6], 0%; in [7], 0%.
`CCCCCCCCCCCCCCCCOc1ccc(C(=O)OCC)cc1`: the inhibition in vivo at 422 µmol/kg in [8] is 29%; in series [9], 8%. Further, the Activity is reported as 9% in [10] and 11% in series [11].
As to `CCCCCCCCCCCCCCCCOc1ccc(C(=O)OC)cc1`, the Activity is listed as 5% in series [12]; 10% in series [17]; 12% in [18]; 1% in series [20]; 2% in [21]; 0% in series [22]. The inhibition in vivo at 204 µmol/kg in series [13] worked out at 23%; in [16], 0%. For the same compound, the inhibition in vivo at 398 µmol/kg is 40% in [14] and 14% in [19]. For the same compound, the inhibition in vivo at 385 µmol/kg worked out at 20% in [15] and 63% in [23].
For the compound `CCCCCCCCCCCCCCCOc1ccc(C(=O)OC)cc1`, the inhibition in vivo at 439 µmol/kg is 46% in [24] and 19% in series [33]. Besides, the Activity in [25] was determined as 9%; in [27], 0%; in series [30] it was 2%; in series [31], 7%; in [32] it was 15%; in series [34], 9%. For the same compound, the inhibition in vivo at 417 µmol/kg in series [26] came to 73%; in series [28] it was 37%. In addition, the inhibition in vivo at 419 µmol/kg was 57% in [29] and 20% in series [35].

The values above are taken from ChEMBL document CHEMBL3272012, “5-(Tetradecyloxy)-2-furancarboxylic acid and related hypolipidemic fatty acid-like alkyloxyarylcarboxylic acids” (J Med Chem, 1977).
